Measurements gathered from unrelated publications.
Each line is one published result; the experiments were not run side by side.
Target: Bone morphogenetic protein receptor type-1B (BMPR1B, Homo sapiens, UniProt O00238)

Compound	assay	conditions	quantity	result
Cc1sc(C(=O)NC2COC2)cc1-n1cc(NC(=O)Nc2c(F)cccc2Cl)cn1	enzyme activity, inhibitor	10 µM	remaining activity	104%
CN1CC(Oc2cnc(C#N)cc2-c2ccn3nc(NC(=O)C4CC4)cc3c2)C1	enzyme activity, inhibitor	1 µM	inhibition	-1%
CC(C)(O)[C@H]1CC[C@H](Nc2ccc3ncc(-c4cccc(C(F)(F)F)c4)n3n2)CC1	enzyme activity, inhibitor	1 µM	remaining activity	147%
Cc1cnc(NC2CCOCC2)nc1-n1cnc(C(=O)NC(CN)c2cc(F)cc(Cl)c2)c1 (stereo not shown)	enzyme activity, inhibitor, radiometric	1 µM	remaining activity	106%
C[C@@H]1CCN(c2nccc(-c3cnn4ncccc34)n2)C1	binding	1 µM	remaining binding	68%
Cc1ccc(NC(=O)c2ccc(C)c(C(F)(F)F)c2)cc1C#Cc1nn(C2CCC(O)CC2)c2ncnc(N)c12 (stereo not shown)	cell-free assay	10 µM	remaining signal	18%
N#Cc1ccc(Nc2ccc3[nH]c(=O)[nH]c3c2)c(Cl)c1	cell-free assay, competition with immobilised ligand	1 µM	remaining binding	100%
Nc1ncnc2occ(-c3ccc(NC(=O)Nc4cc(C(F)(F)F)ccc4F)cc3)c12	cell-free assay	20 µM	remaining signal	37%
Cc1ccc(C(=O)Nc2ccc(CN3CCN(C)CC3)c(C(F)(F)F)c2)cc1C#Cc1cnc2cccnn12	enzyme activity	23.5 nM	remaining activity	96%
COc1cc(Cl)c(C(=O)N[C@@H](CN[C@H]2CC[C@@H](N)CC2)Cc2ccc(C#N)cc2)cc1-c1ccc(CN[C@H](C)c2ccc(C)cc2)o1	enzyme activity, inhibitor	1 µM	remaining activity	101%
Cc1cc(NC(=O)c2cccc3cc(-c4cccc5[nH]nc(N)c45)ccc23)ccc1F	enzyme activity, inhibitor	0.1 µM	activity vs control	100%
O=C(Nc1cnn(-c2csc(C(=O)NC3COC3)c2)c1)Nc1ccccc1Cl	enzyme activity, inhibitor	5 µM	remaining activity	109%
CNC(=O)c1ccc(Nc2ncc(C(F)(F)F)c(NCc3nccnc3N(C)S(C)(=O)=O)n2)cc1	cell-free assay, competition with immobilised ligand	0.1 µM	remaining binding	65%
